The entries come from a sample that favours hits as a whole.
IDH1 mut inh: blocks human IDH1 R132H reductase activity; diaphorase/resazurin fluorescence, 60 min; 0.18% of 70,000 active; inhibition, % at 10 µM; AID 624101; O75874; in the data active means inhibition above about 34%; inconclusive means no clear call, values can overlap the other calls; inactive means below about 11%;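 further: 0% = DMSO and 100% = no enzyme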
Target sequence (O75874 whole entry R132H): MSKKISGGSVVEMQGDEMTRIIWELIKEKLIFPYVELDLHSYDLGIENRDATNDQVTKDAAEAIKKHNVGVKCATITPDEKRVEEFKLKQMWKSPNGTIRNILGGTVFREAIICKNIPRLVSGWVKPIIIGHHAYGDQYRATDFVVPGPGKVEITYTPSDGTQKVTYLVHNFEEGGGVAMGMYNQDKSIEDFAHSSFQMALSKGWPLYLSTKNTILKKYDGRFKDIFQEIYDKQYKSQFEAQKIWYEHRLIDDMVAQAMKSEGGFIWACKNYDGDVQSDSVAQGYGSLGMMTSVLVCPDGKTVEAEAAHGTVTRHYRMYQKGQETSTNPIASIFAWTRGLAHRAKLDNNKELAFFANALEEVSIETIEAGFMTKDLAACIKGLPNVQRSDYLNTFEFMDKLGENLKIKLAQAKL
KDM4C inh: inhibitors of human demethylase GASC-1 KDM4C; Q9H3R0; GST-KDM4C 2-372, H3K9me3 peptide, LANCE TR-FRET; inhibition, % at 12.5 µM; 0.15% of 96,000 active;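 active means mean replicate inhibition above about 25%, with at least 55% of replicates also reaching it, limit read from the data, passing the limit was not always enough; inconclusive means only one of those two conditions met; inactive means neither condition met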
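Test system – GST-tagged GASC-1 (JMJD2C) catalytic fragment, aa 2-372 · Medium – HEPES buffer, pH 7.5, plus ascorbate · Reagent – H3K9me3 peptide with Fe(II)/2OG · Compound – one test concentration per compound · Timing – 30 min reaction, 60 min detection, RT · Technique – TR-FRET with Eu antibody and ULight streptavidin, EDTA stop · Read-out basis – inhibition from TR-FRET ratio decrease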
T cruzi growth-1: blocks T. cruzi growth in NIH3T3 culture; T. cruzi beta-gal in NIH3T3, GalScreen luminescence, 90 h; 5.9% of 77,000 active; inhibition, % at 8.34 µM;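 active means mean inhibition above about 93%, with at least 55% of replicates each passing it, limit read from the data, passing the limit was not always enough; inconclusive means only one of those two conditions holds; inactive means neither condition holds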
T cruzi growth-2: inhibitors of T. cruzi proliferation; shares compounds with T cruzi growth-1; T. cruzi beta-gal in NIH3T3, GalScreen luminescence, 90 h; inhibition, % at 8.35 µM; 72% of 5,600 active; AID 651739;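 active means mean replicate inhibition above about 95% and at least 55% of replicates individually reaching it, limit read from the data; inconclusive means only one of the two criteria is met; inactive means neither criterion is met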
T cruzi growth-3: inhibitors of T. cruzi proliferation; inhibition, % at 2.09 µM; T. cruzi beta-gal in NIH3T3, GalScreen luminescence, 90 h; 21% of 5,600 active; shares compounds with T cruzi growth-1; AID 651740;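 active means mean inhibition above about 95%, with at least 55% of replicates also reaching it, limit read from the data; inconclusive means meets just one of the two conditions; inactive means meets neither condition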;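 further: plate controls were neutral control median for no effect and positive control median for full effect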
3T3 cytotox: cytotoxicity in mouse NIH/3T3 fibroblasts; shares compounds with T cruzi growth-1; NIH/3T3 viability, CellTiter-Glo ATP luminescence, 90 h; cytotoxicity (signal decrease), % at 8.35 µM; 14% of 5,600 active; AID 651742;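 active means mean signal decrease across replicates above about 35% based on untreated-well scatter, with enough replicates individually passing, limit read from the data; inconclusive means no rule stated though some were filed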;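 further: 0% = median of neutral control wells and 100% = median of positive control wells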
3T3 cytotox 2: kills mouse NIH/3T3 fibroblasts; NIH/3T3 viability, CellTiter-Glo ATP luminescence, 90 h; AID 651744; inhibition, % at 24.9 µM; 56% of 5,600 active; shares compounds with T cruzi growth-1;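 active means mean loss of cell viability signal at or above a set limit, and enough replicates individually reaching it; inconclusive means meets only the mean limit or only the replicate share; inactive means meets neither condition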;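 further: 0% = median of neutral control wells and 100% = median of positive control wells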
Numbers without * were called inactive; ? = inconclusive; nt = not tested or not shown.

SMILES	IDH1 mut inh	KDM4C inh	T cruzi growth-1	T cruzi growth-2	T cruzi growth-3	3T3 cytotox	3T3 cytotox 2
CCS(=O)(=O)N1CCCCN2[C@H](CO)[C@@H](c3ccc(-c4ccc(C#N)cc4)cc3)[C@@H]2C1	nt	-4	19	nt	nt	nt	nt
O=S(=O)(c1ccccc1)N1CCCCN2[C@H](CO)[C@H](c3ccc(C#Cc4ccccn4)cc3)[C@H]2C1	nt	1	72	nt	nt	nt	nt
Cc1cc(SCC(=O)Nc2ccccc2)nc2c(C)cccc12	0	nt	nt	nt	nt	nt	nt
CS(=O)(=O)N(CC(=O)Nc1ccc(I)cc1)c1ccc2c(c1)OCCO2	0	nt	nt	nt	nt	nt	nt
CCOC(=O)c1sc2ncn(CC(=O)Nc3ccc(OC)cc3)c(=O)c2c1C	0	nt	nt	nt	nt	nt	nt
C[C@H](CO)N1C[C@H](C)[C@@H](CN(C)Cc2ccncc2)Oc2cc(-c3ccccc3F)ccc2S1(=O)=O	1	1	114*	96*	100*	59*	98*
Cc1ccc(-c2ccc3c(c2)O[C@H](CN(C)Cc2ccc(C(=O)O)cc2)[C@H](C)CN([C@H](C)CO)S3(=O)=O)cc1	12	1	18	nt	nt	nt	nt
Cc1noc(C)c1NC(=O)N1C[C@@H](O)COC[C@H]2O[C@H](CC(=O)NCC3CC3)CC[C@@H]21	nt	0	101*	36	31	-11	-14
C[C@@H]1CCCCO[C@H](CN(C)S(=O)(=O)c2ccc(Cl)cc2)[C@@H](C)CN([C@H](C)CO)C(=O)c2cc(NC(=O)Nc3ccc(C(F)(F)F)cc3)ccc2O1	0	-1	112*	102*	108*	17	31*
Cc1cccc(S(=O)(=O)N[C@@H]2CC[C@H](CCn3cc(-c4ccccn4)nn3)O[C@@H]2CO)c1	0	1	25	nt	nt	nt	nt
C[C@@H]1CN([C@@H](C)CO)C(=O)c2cc(NC(=O)Nc3ccc(F)cc3)ccc2O[C@@H](C)CCCCO[C@@H]1CN(C)S(=O)(=O)c1cccs1	0	13	-51	nt	nt	nt	nt
Cc1ccc2nc(-c3cccc(NC(=O)COc4ccccc4C)c3)oc2c1	0	nt	nt	nt	nt	nt	nt
COc1cccc(S(=O)(=O)N2CCCCN3[C@H](CO)[C@@H](c4ccc(C#CC(C)C)cc4)[C@H]3C2)c1	nt	0	82	nt	nt	nt	nt
COc1ccccc1C1=NN(C(=O)CCC(=O)O)C(c2ccco2)C1 (stereo unspecified)	0	nt	nt	nt	nt	nt	nt
O=C(CC(C(=O)O)N1CCCCC1)Nc1cccc(Cl)c1 (stereo unspecified)	0	nt	nt	nt	nt	nt	nt
CCc1cnc(N2[C@H](C#N)[C@@H](c3ccc(C#CCC4CCCC4)cc3)[C@@H]2CO)s1	nt	-1	?	96*	106*	-15	104*
C[C@H](NC(=O)C[C@@H]1CC[C@@H]2[C@H](COC[C@H](O)CN2Cc2ccc(C(F)(F)F)cc2)O1)c1ccccc1	nt	0	168*	79	6	-3	23
CCOc1ccc2nc(SCC(=O)Nc3ccc(Cl)cc3)[nH]c2c1	0	nt	nt	nt	nt	nt	nt
C[C@@H]1CCCCO[C@H](CN(C)S(=O)(=O)c2ccc(F)cc2)[C@H](C)CN([C@H](C)CO)C(=O)c2cc(NS(=O)(=O)c3ccc(F)cc3)ccc2O1	2	-1	115*	106*	?	10	-5
COCC(=O)Nc1ccc2c(c1)OC[C@H](C)N(Cc1cc(F)ccc1F)C[C@@H](C)[C@H](OC)CN(C)C2=O	0	-1	97*	97*	31	-7	16
O=C(Nc1cccc(F)c1)N1CCCCN2[C@H](CO)[C@H](c3ccc(C#CC4CC4)cc3)[C@H]2C1	nt	-1	102*	98*	100*	122*	104*
CCCC#Cc1ccc2c(c1)O[C@@H](CN(C)Cc1cccnc1)[C@@H](C)CN([C@@H](C)CO)S2(=O)=O	53*	1	96*	99*	72	33	18
O=C(O)CCC(=O)Nc1ccc(Br)c2cccnc12	1	nt	nt	nt	nt	nt	nt
C[C@H]1CN([C@@H](C)CO)S(=O)(=O)c2ccc(C#CCN(C)C)cc2O[C@@H]1CN(C)Cc1cccnc1	7	4	104*	110*	108*	8	15
CC=Cc1ccc2n(c1=O)C[C@@H]1[C@@H](CO)[C@H](C(=O)NCC3CC3)N(CCC)[C@H]21 (mixture of isomers)	nt	3	nt	nt	nt	nt	nt
SMILES	IDH1 mut inh	KDM4C inh	T cruzi growth-1	T cruzi growth-2	T cruzi growth-3	3T3 cytotox	3T3 cytotox 2
O=C(COc1ccc(Br)cc1Cl)NCc1cccnc1	1	nt	nt	nt	nt	nt	nt
O=C(NCc1ccc(F)cc1)[C@@H]1[C@@H](CO)[C@@H]2Cn3c(cccc3=O)[C@H]1N2Cc1cccnc1	nt	0	100*	21	-8	17	-2
O=C(O)CN(Cc1ccccc1Cl)S(=O)(=O)c1ccc(Br)cc1	-1	nt	nt	nt	nt	nt	nt
CC(C)NC(=O)N1[C@@H](C#N)[C@H](c2ccc(C#CC3CCCCC3)cc2)[C@@H]1CO	nt	3	100*	105*	73	3	62*
C[C@@H]1CN([C@@H](C)CO)S(=O)(=O)c2ccc(C#Cc3ccc(F)cc3)cc2O[C@H]1CN(C)C(=O)NC1CCCCC1	21	1	84	nt	nt	nt	nt
COc1cccc(-c2ccc([C@@H]3[C@H]4CN(CC5CC5)CCCCN4[C@H]3CO)cc2)c1	nt	-1	93	nt	nt	nt	nt
C[C@@H]1CN([C@@H](C)CO)S(=O)(=O)c2ccc(-c3ccc(F)cc3)cc2O[C@H]1CN(C)C(=O)C1CCC1	nt	1	85	nt	nt	nt	nt
C[C@@H]1CN([C@@H](C)CO)C(=O)c2cc(NS(C)(=O)=O)ccc2O[C@@H](C)CCCCO[C@@H]1CN(C)C(=O)Nc1ccc(C(F)(F)F)cc1	1	-1	nt	nt	nt	nt	nt
Cc1ccc(S(=O)(=O)Nc2ccc3c(c2)C(=O)N([C@@H](C)CO)C[C@H](C)[C@@H](CN(C)C(=O)Nc2cccc4ccccc24)OCCCC[C@@H](C)O3)cc1	nt	-2	95	nt	nt	nt	nt
OC[C@@H]1[C@@H](c2ccc(C#Cc3ccccc3F)cc2)[C@@H]2CN(Cc3cncnc3)CCCCN12	nt	1	83	nt	nt	nt	nt
CC1(C)[C@H](O)CC[C@@]2(C)[C@@H]3CC[C@](C)(C(O)CO)CC3=CC[C@H]12 (stereo partly specified)	0	nt	nt	nt	nt	nt	nt
C[C@H](CO)N1C[C@H](C)[C@H](CN(C)S(=O)(=O)c2ccc(C#N)cc2)Oc2ncc(C#Cc3cccc(F)c3)cc2C1=O	0	-2	11	nt	nt	nt	nt
CN(CC(=O)Nc1ccc(Cl)c(C(F)(F)F)c1)S(=O)(=O)c1ccc(F)cc1	0	nt	nt	nt	nt	nt	nt
